Measurements as given in ChEMBL document CHEMBL1137906, “Microwave assisted synthesis of 2-(4-substituted piperazin-1-yl)-1,8-naphthyridine-3-carbonitrile as a new class of serotonin 5-HT3 receptor antagonists” (Bioorg Med Chem Lett, 2004).

Test: Antagonism of 2-methyl-5-HT effect on 5-hydroxytryptamine 3 receptor in isolated guinea pig ileum
Type: functional, tissue-based
Conditions: Cavia porcellus, read-out: pA2 (converted)
Procedure, shortened: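 Longitudinal muscle-myenteric plexus strip from guinea pig ileum, prepared by a literature method. Equilibrated 30 min at 500 mg resting tension in Tyrode solution, ca. 37°C, constant aeration. Agonist 2-methyl-5-HT added noncumulatively at 15 min intervals; antagonism of its contractile response measured. Values are means of three separate experiments.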

Row | SMILES | Kb [nM]
1 | N#Cc1cc2cccnc2nc1N1CCN(c2ccccn2)CC1 | 126000
2 | CN1CCN(c2nc3ncccc3cc2C#N)CC1 | 39.8
3 | COc1ccc(N2CCN(c3nc4ncccc4cc3C#N)CC2)cc1 | 12600
4 | N#Cc1cc2cccnc2nc1N1CCN(c2ccc([N+](=O)[O-])cc2)CC1 | 158000
5 | CCN1CCN(c2nc3ncccc3cc2C#N)CC1 | 79.4
6 | N#Cc1cc2cccnc2nc1N1CCN(c2ccccc2)CC1 | 2000
7 | COc1cccc(N2CCN(c3nc4ncccc4cc3C#N)CC2)c1 | 1000
8 | N#Cc1cc2cccnc2nc1N1CCN(Cc2ccccc2)CC1 | 7940
9 | COc1ccccc1N1CCN(c2nc3ncccc3cc2C#N)CC1 | 3980
10 | C=CCN1CCN(c2nc3ncccc3cc2C#N)CC1 | 6.31
11 | N#Cc1cc2cccnc2nc1N1CCNCC1 | 316
12 | Cc1nccn1CC1CCc2c(c3ccccc3n2C)C1=O (configuration not stated) [ONDANSETRON] | 126
